Screening results deposited in PubChem by several laboratories.
Myeloid diff 2 – compounds promoting myeloid differentiation; ER-HoxA9 myeloid progenitors, lysozyme-GFP differentiation, flow cytometry; calls only at 10 µM; 360,000 compounds, 1% hits; AID 624256;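 active means normalized GFP-positive differentiation at or above the plate's own cutoff, the solvent-only control mean plus 3 SD; inconclusive means no clear call, values can overlap the other calls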;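 further: cells exposed to compound for four days before flow analysis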
HNF4A DNA FP – change in binding of human HNF4 alpha to DNA | AID 1224865 | P41235 | activity change, % at 10 µM | HNF4a-FITC DNA binding, fluorescence polarization, 1 h | 360,000 compounds, 0.3% hits; in the data active means activity change above about 30%, passing the limit was not always enough
Granule exo inh – lytic granule exocytosis inhibition; TALL-104 LAMP-1 surface exposure, flow cytometry; cells stimulated with thapsigargin and PMA; inhibition, % at 10 µM; 360,000 compounds, 0.66% hits;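 active means inhibition above about 55%, limit read from the data; inconclusive means no clear call, values can overlap the other calls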
CSN deneddyl inh – blocks human CSN-mediated cullin deneddylation; Q92905; Purified CSN, SCF-Nedd8-OG deneddylation, fluorescence polarization; inhibition, % at 12.5 µM; 360,000 compounds, 0.38% hits;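 active means pattern-corrected inhibition above about 35%, with an unprinted fluorescence ratio check between 0.5 and 1.5, limit read from the data, passing the limit was not always enough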
Target sequence (Q92905 whole entry, looked up, one chain of several): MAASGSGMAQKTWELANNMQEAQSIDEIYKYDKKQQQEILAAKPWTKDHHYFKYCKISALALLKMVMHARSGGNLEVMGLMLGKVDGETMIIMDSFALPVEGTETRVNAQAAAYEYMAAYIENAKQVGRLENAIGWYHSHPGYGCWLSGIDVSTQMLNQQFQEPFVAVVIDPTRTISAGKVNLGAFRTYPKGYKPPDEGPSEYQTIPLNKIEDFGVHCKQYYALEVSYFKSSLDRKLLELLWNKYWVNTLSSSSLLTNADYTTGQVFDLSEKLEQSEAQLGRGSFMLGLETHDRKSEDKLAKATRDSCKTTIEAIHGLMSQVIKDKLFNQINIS
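Assay system: purified human Csn5 enzyme expressed in HEK293T cells; measure: % inhibition; also added: SCFSkp2-Nedd8OG substrate at 10 nM final; technique: fluorescence polarization; times: reaction 90 min, room temperature; medium: Tris buffer pH 7.5, NaCl, DTT, Tween-20, trehalose, ovalbumin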
Myeloid diff CP1 – promotes myeloid progenitor differentiation | shares compounds with Myeloid diff 2 | ER-HoxA9 myeloid progenitors, GFP/Mac1 double-positive flow | calls only | 2,300 compounds, 2% hits | AID 651706;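 active means share of green or green-and-red cells above 9 and 9% in run 1 or 4 and 3% in run 2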
GFP autofluor – flagged as fluorescent in myeloid differentiation counter-screen. shares compounds with Myeloid diff 2. 2,300 compounds, 7.4% hits. fluorescence response, % (concentration not given with the values). ER-HoxA9 myeloid progenitors, no estrogen, GFP autofluorescence flow cytometry; vehicle wells 0%, positive control 100%. AID 651707;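 active means over 5% cells positive for green fluorescent reporter, or over 2% positive for both it and APC stain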
A number is an active result; 0 = inactive; ? = inconclusive; - = not tested or not shown; + = active, no number. In the library only some 2.2% were active in any assay of this set; here they are far more common.

SMILES	Myeloid diff 2	HNF4A DNA FP	Granule exo inh	CSN deneddyl inh	Myeloid diff CP1	GFP autofluor
COc1ccc(S(=O)(=O)N(c2onc(C)c2Cl)S(=O)(=O)c2ccc(OC)cc2)cc1	0	0	0	0	0	0
C#CCOCCOCCOCCNc1nc(N2CCN(C(=O)CCCCCCCCCCNC(=O)[C@@H](CCSC)n3cc(CCO)nn3)CC2)nc(N2CCN(C(=O)CCCCCCCCCCNC(=O)[C@@H]([C@H](C)O)n3cc(C)nn3)CC2)n1	?	0	0	0	-	-
O=C(Nc1ccnn1C1CCN(Cc2ccc3nonc3c2)CC1)c1cccc(F)c1	0	0	0	0	-	-
CSc1ccc(OC2(C)CCN(Cc3ccccc3)C2)cc1 (centres undefined)	0	0	0	0	-	-
COc1ccc(-n2c(C)nnc2SCC(=O)N2C(C)CCCC2C)cc1 (centres undefined)	+	0	0	0	0	0
CCc1ccc(C(=O)C[n+]2cccc3cc(OC)ccc32)cc1	0	0	0	0	0	0
COc1ccc2c(C)nc(Nc3nc(C)cc(C)n3)nc2c1	0	0	0	0	0	35
O=C(O)c1ccc(Nc2ncnc3scc(-c4ccccc4)c23)cc1	+	0	0	0	0	0
COc1ccc(S(=O)(=O)Nc2ccccc2C)cc1	0	0	0	0	0	0
O=C(/C=C/c1ccc(Cl)cc1)N1CCN(Cc2ccccc2)CC1	0	0	0	0	-	-
Cc1ccc(NS(=O)(=O)c2cccc(C(=O)NNC(=O)c3ccco3)c2)c(C)c1	+	0	0	0	0	0
O=c1cc2oc3cc(O)c(O)cc3c(-c3ccccc3O)c-2cc1O	0	0	0	0	-	-
O=C(OCC(=O)N1CCN(S(=O)(=O)c2ccccc2)CC1)C1CCC1	0	0	0	0	-	-
Cc1cccc(NC(=O)CSc2nc3ccccc3nc2N2CC(C)OC(C)C2)c1 (centres undefined)	0	0	0	0	-	-
COc1ccccc1N1CCN(C(c2ccc(N(C)C)cc2)c2nnnn2CCc2ccccc2)CC1 (centres undefined)	+	0	0	0	0	8.2
CN(Cc1ccccc1)C(=O)c1[nH]cnc1C(=O)NCCCCCNC(=O)OC(C)(C)C	+	0	0	0	0	0
COc1cccc(-c2sc3ccccc3c2-c2ccc(OCCN3CCCCC3)cc2)c1	0	0	0	0	0	0
Cc1cc(C)n(-c2nc3ccccc3nc2N2CCN(C(=O)c3ccc(F)cc3)CC2)n1	0	0	0	0	0	0
CCCCOC(=O)c1cc(C)nc2ccc(Br)cc12	0	0	0	0	-	-
CCOC(=O)c1c(C)c(C(=O)Nc2cc(OC)ccc2OC)c(C)n1CC	+	0	0	0	0	0
CCOC(=O)Nc1ccc2c(c1)N(C(=O)CCN(CC)CC)c1ccccc1CC2	0	0	0	0	-	-
O=[N+]([O-])c1cccc(CSc2nc3ccccc3[nH]2)c1	0	0	0	0	-	-
CC1CN(S(=O)(=O)c2cc(C(=O)NCCCN3CCCC3=O)ccc2Cl)CC(C)O1 (centres undefined)	0	0	0	0	-	-
O=C1CCCCN1CCCC(=O)N1CCCC(Nc2ccccc2)C1 (centres undefined)	?	0	0	0	-	-
CC(C)CNC(=O)NC(=O)COc1ncnc2sccc12	+	0	0	0	0	0
SMILES	Myeloid diff 2	HNF4A DNA FP	Granule exo inh	CSN deneddyl inh	Myeloid diff CP1	GFP autofluor
COc1ccc(C(=O)OCc2cc(C)ccc2C)cc1S(=O)(=O)N1CCCC1	+	0	0	0	0	0
COCCCN1C(=O)C(=O)/C(=C(/O)c2ccc(OC(C)C)cc2)C1c1ccncc1 (centres undefined)	0	0	0	0	0	0
COc1ccc(C(=O)N/C(=C\c2cccc3ccccc23)C(=O)N2CCN(C)CC2)cc1	0	0	0	0	-	-
Cc1ccc(NC(=O)Cn2nnc(C(=O)NCc3cccs3)c2N)cc1F	+	0	0	0	0	0
COc1cc(S(=O)(=O)NCc2ccc3c(c2)OCO3)ccc1F	0	0	0	0	-	-
Cc1ccc(-c2ccc(SCC(=O)c3ccccc3)nn2)cc1	0	0	0	0	-	-
O=C(Nc1nc2ccccc2s1)c1cccc(S(=O)(=O)N2CCc3ccccc32)c1	0	0	0	0	-	-
COc1ccc(/C=C/C(=O)Nc2sc3c(c2C(=O)NCc2cccnc2)CCCC3)cc1	0	0	0	0	-	-
CN(C)c1ccc(S(=O)(=O)NCC(=O)N2CCN(c3ccccc3)CC2)cc1[N+](=O)[O-]	+	0	0	0	0	0
CCN(CC)S(=O)(=O)c1cc(OCC(N)=O)c(C)cc1Cl	0	0	0	0	0	0
